Assay results reported in ChEMBL document CHEMBL1124441, “Synthesis of congeners and prodrugs. 3. Water-soluble prodrugs of taxol with potent antitumor activity” (1989).

Legend:
B16 [1] = test: Antitumor activity in B16 Melanoma system animals is indicated by survivors on day 4 at a dose of 2.5 mg/kg intraperitoneally; format: functional, Mus musculus; design: reference not given here; settings: route intraperitoneal
How it was run: (§1)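 B16 melanoma, 10^6 cells inoculated ip on day 0. Ip treatment started day 1, schedule Q01Dx09 (one dose daily for 9 days). The score is live animals on day 4 over total animals; early deaths are taken as drug toxicity.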

B16 [2] = test: Antitumor activity in B16 Melanoma system animals is indicated by survivors on day 4 at a dose of 10 mg/kg intraperitoneally; format: functional, Mus musculus; design: reference not given here; settings: route intraperitoneal; how it was run: as §1
B16 [3] = test: (§2) Difference in body weight in grams between test and control animals at a dose of 10 mg/kg intraperitoneally; format: functional, Mus musculus; settings: route intraperitoneal
How it was run: (§3)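 B16 melanoma system: 10⁶ tumor cells inoculated ip on day 0. Drug given ip once daily for 9 days (Q01Dx09) starting day 1, dose as mg/kg body weight per injection. Read-out is the body-weight difference in grams, treated minus control animals. Early deaths, taken as toxicity, are scored on day 4.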

B16 [4] = test: Percent of median lifetime of test animals divided by the median lifetime of control animals at a dose of 5 mg/kg intraperitoneally; format: functional, Mus musculus; settings: route intraperitoneal
How it was run: (§4)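 B16 melanoma inoculated ip (10⁶ cells) on day 0. Daily ip treatment for 9 days (Q01Dx09) begins day 1, dosed per injection in mg/kg. %T/C is the median lifespan of treated animals divided by that of tumored untreated controls, ×100. Cures are animals alive on the last test day. Toxic deaths are assessed on day 4.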

B16 [5] = test: Percent of median lifetime of test animals divided by the median lifetime of control animals at a dose of 20 mg/kg intraperitoneally; format: functional, Mus musculus; settings: route intraperitoneal; how it was run: as §4
B16 [6] = test: Difference in body weight in grams between test and control animals at a dose of 1.25 mg/kg intraperitoneally; format: functional, Mus musculus; settings: route intraperitoneal; how it was run: as §3
B16 [7] = test: Percent of median lifetime of test animals divided by the median lifetime of control animals at a dose of 10 mg/kg intraperitoneally; format: functional, Mus musculus; settings: route intraperitoneal; how it was run: as §4
B16 [8] = test: (§5) Difference in body weight in grams between test and control animals at a dose of 20 mg/kg intraperitoneally; format: functional, Mus musculus; settings: route intraperitoneal; how it was run: as §3
B16 [9] = test: Percent of median lifetime of test animals divided by the median lifetime of control animals at a dose of 2.5 mg/kg intraperitoneally; format: functional, Mus musculus; settings: route intraperitoneal; how it was run: as §4
B16 [10] = test: Percent of median lifetime of test animals divided by the median lifetime of control animals at a dose of 1.25 mg/kg intraperitoneally; format: functional, Mus musculus; settings: route intraperitoneal; how it was run: as §4
B16 [11] = test: Antitumor activity in B16 Melanoma system animals is indicated by survivors on day 4 intraperitoneally; settings: Mus musculus, route intraperitoneal
B16 [12] = test: (§6) Difference in body weight in grams between test and control animals at a dose of 5 mg/kg intraperitoneally; format: functional, Mus musculus; settings: route intraperitoneal; how it was run: as §3
B16 [13] = test: Antitumor activity in B16 Melanoma system animals is indicated by survivors on day 4 at a dose of 1.25 mg/kg intraperitoneally; format: functional, Mus musculus; settings: route intraperitoneal; how it was run: as §1
B16 [14] = test: (§7) Difference in body weight in grams between test and control animals at a dose of 2.5 mg/kg intraperitoneally; format: functional, Mus musculus; settings: route intraperitoneal; how it was run: as §3
B16 [15] = test: Antitumor activity in B16 Melanoma system animals is indicated by survivors on day 4 at a dose of 5 mg/kg intraperitoneally; format: functional, Mus musculus; settings: route intraperitoneal; how it was run: as §1
B16 [16] = test: (§8) Difference in body weight in grams between test and control animals at a dose of 40 mg/kg intraperitoneally; format: functional, Mus musculus; settings: route intraperitoneal; how it was run: as §3
B16 [17] = test: Percent of median lifetime of test animals divided by the median lifetime of control animals at a dose of 40 mg/kg intraperitoneally; Toxic; format: functional, organism-based; design: dose 40 mg/kg; settings: Mus musculus
How it was run: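 B16 melanoma, 10^6 cells ip on day 0, ip treatment from day 1, Q01Dx09 (single dose daily for 9 days). %T/C is median lifetime of treated over untreated tumored controls, times 100. Early deaths are assessed on day 4 for toxicity. Cures are animals alive on the last test day.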

B16 [18] = test: Antitumor activity in B16 Melanoma system animals is indicated by survivors on day 4 at a dose of 40 mg/kg intraperitoneally; format: functional, Mus musculus; settings: route intraperitoneal; how it was run: as §1
B16 [19] = test: Antitumor activity in B16 Melanoma system animals is indicated by survivors on day 4 at a dose of 20 mg/kg intraperitoneally; format: functional, Mus musculus; design: reference not given here; settings: route intraperitoneal; how it was run: as §1
MX1 [20] = test: as §2; format: functional, Mus musculus; settings: route intraperitoneal
MX1 [21] = test: as §6; format: functional, Mus musculus; settings: route intraperitoneal
MX1 [22] = test: as §8; format: functional, Mus musculus; settings: route intraperitoneal
MX1 [23] = test: as §5; format: functional, Mus musculus; settings: route intraperitoneal
B16 [24] = test: Antitumor activity in B16 Melanoma system animals is indicated by survivors on day 4 at a dose of 1.2 mg/kg intraperitoneally; format: functional, Mus musculus; settings: route intraperitoneal; how it was run: as §1
B16 [25] = test: Difference in body weight in grams between test and control animals at a dose of 1.2 mg/kg intraperitoneally; format: functional, Mus musculus; settings: route intraperitoneal
How it was run: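 B16 melanoma, 10^6 cells ip on day 0, then ip dosing from day 1, once daily for 9 days (Q01Dx09). The value is the body-weight difference in grams, treated minus tumored control animals.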

MX1 [26] = test: as §7; format: functional, Mus musculus; settings: route intraperitoneal
B16 [27] = test: Percent of median lifetime of test animals divided by the median lifetime of control animals at a dose of 40 mg/kg intraperitoneally; format: functional, Mus musculus; settings: route intraperitoneal; how it was run: as §4

SMILES	Activity (B16 [1])	Activity (B16 [2])	Weight difference (B16 [3]) [g]	T/C (B16 [4]) [%]	T/C (B16 [5]) [%]	T/C (B16 [7]) [%]	Weight difference (B16 [8]) [g]	T/C (B16 [9]) [%]	T/C (B16 [10]) [%]	Weight difference (B16 [12]) [g]	Weight difference (B16 [14]) [g]	Survivors on day 4 (B16 [15])	Weight difference (B16 [16]) [g]	Activity (B16 [18])	Activity (B16 [19])	also measured
CC(=O)OC1C(=O)[C@]2(C)C(O)C[C@H]3OC[C@@]3(OC(C)=O)[C@H]2[C@H](OC(=O)c2ccccc2)[C@]2(O)CC(OC(=O)[C@@H]3OC(=O)N(C(=O)c4ccccc4)[C@H]3c3ccccc3)C(C)=C1C2(C)C (some centres not stated)	10	10	-0.1	95	98	100	-0.2	88	94	0	-0.3	10	–	–	–	Weight difference (B16 [6]): -0.2 g; Activity (B16 [11]): 10; Activity (B16 [13]): 10
CC(=O)OC1C(=O)[C@@]2(C)[C@H]([C@H](OC(=O)c3ccccc3)[C@]3(O)CC(OC(=O)C(O)C(NC(=O)c4ccccc4)c4ccccc4)C(C)=C1C3(C)C)[C@]1(OC(C)=O)CO[C@@H]1C[C@@H]2O (some centres not stated)	–	10	0	175	96	139	0	–	–	-0.2	–	10	-1.2	10	10	T/C (B16 [17]): Toxic
CC(=O)OC1C(=O)[C@@]2(C)[C@H]([C@H](OC(=O)c3ccccc3)[C@]3(O)CC(OC(=O)C(OC(=O)CCCC(=O)NCCCN(C)C)C(NC(=O)c4ccccc4)c4ccccc4)C(C)=C1C3(C)C)[C@]1(OC(C)=O)CO[C@@H]1C[C@@H]2O.Cl (some centres not stated)	10	10	-0.1	188	352	352	0	129	123	0.1	-0.1	10	–	–	10	Weight difference (MX1 [20]): -2.2 T-C; Weight difference (MX1 [21]): 0.1 T-C; Weight difference (MX1 [22]): -5.9 T-C; Weight difference (MX1 [23]): 0.3 T-C; Activity (B16 [24]): 10; Weight difference (B16 [25]): -0.1 g; Weight difference (MX1 [26]): -0.6 T-C
CC(=O)OC1C(=O)[C@@]2(C)[C@H]([C@H](OC(=O)c3ccccc3)[C@]3(O)CC(OC(=O)C(OC(=O)CCC(=O)O)C(NC(=O)c4ccccc4)c4ccccc4)C(C)=C1C3(C)C)[C@]1(OC(C)=O)CO[C@@H]1C[C@@H]2O (some centres not stated)	10	10	0.4	154	154	159	0	119	–	0.4	0	10	0	10	10	T/C (B16 [27]): 185%
